From ChEMBL document CHEMBL2375242, “Synthesis of (S)-FTY720 vinylphosphonate analogues and evaluation of their potential as sphingosine kinase 1 inhibitors and activators” (Bioorg Med Chem, 2013)
Activity calls are given as the source filed them. No cut-off for these calls is given here.

Experiments:
Sphingosine kinase 1 [1] = target: T1, Sphingosine kinase 1 (Homo sapiens, UniProt Q9NYA1); experiment: Inhibition of recombinant GFP-tagged SK1 (unknown origin) expressed in HEK293 cells using sphingosine as substrate at 50 uM after 30 mins by Cerenkov counting analysis relative to control; type: cell-based
Procedure, shortened: (§1)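 Lysate of HEK 293 cells stably overexpressing GFP-SK1 (30 μg protein) was incubated for 30 min at 30 °C with 3 μM sphingosine (Km) in Triton X-100 and 250 μM [γ-32P]ATP in 10 mM MgCl2, at pH 7.4 Tris buffer with phosphatase and protease inhibitors. Compounds were in DMSO; the control was 5% DMSO. [32P]-S1P was extracted into 1-butanol/KCl and measured by Cerenkov counting. Activity is % of the sphingosine-alone control, n = 3, mean ± S.E.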

Sphingosine kinase 1 [2] = target: T1, Sphingosine kinase 1; experiment: Activity at recombinant GFP-tagged SK1 (unknown origin) expressed in HEK293 cells at 50 uM after 30 mins by Cerenkov counting analysis; type: cell-based
Sphingosine kinase 1 [3] = target: T1, Sphingosine kinase 1; experiment: Competitive inhibition of SK1 (unknown origin) in presence of ATP
Sphingosine kinase 1 [4] = target: T1, Sphingosine kinase 1; experiment: Uncompetitive inhibition of SK1 (unknown origin) in presence of ATP
Sphingosine kinase 1 [5] = target: T1, Sphingosine kinase 1; experiment: Uncompetitive inhibition of recombinant SK1 (unknown origin) expressed in HEK293 cells after 15 to 20 mins by Cornish-Bowden plot analysis in presence of sphingosine; type: cell-based
Sphingosine kinase 1 [6] = target: T1, Sphingosine kinase 1; experiment: Inhibition of recombinant GFP-tagged SK1 (unknown origin) expressed in HEK293 cells using sphingosine as substrate at 50 uM after 30 mins by Cerenkov counting analysis relative to control
Sphingosine kinase 1 [7] = target: T1, Sphingosine kinase 1; experiment: Activation of recombinant GFP-tagged SK1 (unknown origin) expressed in HEK293 cells using sphingosine as substrate after 30 mins by Cerenkov counting analysis; type: cell-based
Procedure, shortened: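 Enzyme source: lysates (30 μg) of HEK 293 cells stably overexpressing GFP-SK1, cultured in DMEM/10% FCS with geneticin. Reaction run 30 min at 30 °C with 3 μM sphingosine in Triton X-100 (0.063% final) and 250 μM [γ-32P]ATP in 10 mM MgCl2, pH 7.4 Tris buffer. Compound added in DMSO; control is 5% DMSO, set as 100% activity. [32P]-S1P is extracted into butanol and read by Cerenkov counting. EC50 from concentration-response, n = 3.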

Sphingosine kinase 1 [8] = target: T1, Sphingosine kinase 1; experiment: Activation of recombinant GFP-tagged SK1 (unknown origin) expressed in HEK293 cells using sphingosine as substrate at 50 uM after 30 mins by Cerenkov counting analysis relative to control; type: cell-based; procedure, shortened: as §1
Sphingosine kinase 1 [9] = target: T1, Sphingosine kinase 1; experiment: Activation of recombinant GFP-tagged SK1 (unknown origin) expressed in HEK293 cells using sphingosine as substrate above 50 uM after 30 mins by Cerenkov counting analysis; type: cell-based; procedure, shortened: as §1

T1 sequence (Q9NYA1 whole entry): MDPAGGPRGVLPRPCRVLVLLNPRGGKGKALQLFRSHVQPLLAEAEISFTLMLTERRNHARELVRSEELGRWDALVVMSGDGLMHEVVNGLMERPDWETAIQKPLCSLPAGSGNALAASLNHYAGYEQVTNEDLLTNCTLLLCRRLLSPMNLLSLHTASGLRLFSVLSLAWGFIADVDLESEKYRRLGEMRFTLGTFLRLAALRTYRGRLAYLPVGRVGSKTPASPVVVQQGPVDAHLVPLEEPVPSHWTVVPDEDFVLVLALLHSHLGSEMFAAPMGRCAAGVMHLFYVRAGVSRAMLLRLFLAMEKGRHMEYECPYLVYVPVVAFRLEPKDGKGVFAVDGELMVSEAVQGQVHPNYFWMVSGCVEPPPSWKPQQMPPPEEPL

Compound	inhibition (Sphingosine kinase 1 [1])	Activity (Sphingosine kinase 1 [2])	EC50 (Sphingosine kinase 1 [7]) [µM]	Activity (Sphingosine kinase 1 [8]) [%]	other results
CCCCCCCCc1ccc(CC[C@](N)(/C=C/P(=O)(O)O)CO)cc1	–	–	–	–	Kic (Sphingosine kinase 1 [3]): 10 µM; Kiuc (Sphingosine kinase 1 [4]): 65 µM; Kiuc (Sphingosine kinase 1 [5]): 14.5 µM; inhibition (Sphingosine kinase 1 [6]): 62.7%
CCCCCCCCc1ccc(CC[C@](N)(/C=C/P(=O)(O)O)CF)cc1	20%	inactive	–	–	–
CCCCCCCCc1ccc(CC[C@](/C=C/P(=O)(O)O)(CF)N=[N+]=[N-])cc1	–	inactive	5.7	30	–
CCCCCCCCc1ccc(CC[C@](/C=C/P(=O)(O)O)(CO)N=[N+]=[N-])cc1	–	inactive	8.3	30	Activity (Sphingosine kinase 1 [9]): inactive

More lines, main results first:

inhibition (Sphingosine kinase 1 [1])	Activity (Sphingosine kinase 1 [2])	Compound	EC50 (Sphingosine kinase 1 [7]) [µM]	Activity (Sphingosine kinase 1 [8]) [%]	other results
35%	inactive	CCCCCCCCc1ccc(CC[C@]2(N)CCC(=O)OC2)cc1	–	–	–
inactive	inactive	CCCCCCCCc1ccc(CC[C@](N)(/C=C/C(=O)O)CO)cc1	–	–	–
